# Compound activity from PubChem BioAssay.
# Shown are actives, neighbours in structure and some others; about 4.9% of the full set was active somewhere.
# FLuc inh counter: firefly luciferase enzyme inhibitors, primary screen, artefact control for luciferase-based inhibitor screens, biochemical, luminescence, ATPLite; Luciferin 4-monooxygenase (Photinus pyralis), P08659; 10 min; inhibition, % at 10 µM; 200,000 compounds, 1.5% hits; AID 1006, 2008;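 active = inhibition above about 50% when tested at 10 µM, limit read from the data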
# Target sequence (P08659 whole entry, looked up): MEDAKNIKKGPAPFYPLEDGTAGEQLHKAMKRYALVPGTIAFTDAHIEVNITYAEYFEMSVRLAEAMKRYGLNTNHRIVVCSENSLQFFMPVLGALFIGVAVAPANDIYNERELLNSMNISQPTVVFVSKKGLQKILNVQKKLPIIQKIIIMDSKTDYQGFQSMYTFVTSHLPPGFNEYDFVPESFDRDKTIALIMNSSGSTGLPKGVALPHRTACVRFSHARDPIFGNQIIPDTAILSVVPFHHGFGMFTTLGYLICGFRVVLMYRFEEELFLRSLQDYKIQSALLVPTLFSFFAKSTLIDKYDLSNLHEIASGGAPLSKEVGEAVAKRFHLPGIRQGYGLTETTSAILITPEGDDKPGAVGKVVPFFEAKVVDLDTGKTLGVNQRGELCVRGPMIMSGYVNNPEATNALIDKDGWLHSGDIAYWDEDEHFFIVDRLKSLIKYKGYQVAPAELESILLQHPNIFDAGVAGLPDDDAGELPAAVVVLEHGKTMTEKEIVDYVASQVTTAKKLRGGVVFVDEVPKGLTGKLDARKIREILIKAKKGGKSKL
# STAT3 blocker: IL-6 driven STAT3 reporter inhibitors, primary screen, U3A cells, luciferase, luminescence, MLSCN library; IL-6 STAT3-luciferase reporter; host cell line lacks STAT1; inhibition, % at 5.5 µM; 190,000 compounds, 0.89% hits; AID 862, 2007;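 active = inhibition above the mean inhibition across all screened compounds plus 3 SD, cut at about 44% in these data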;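 note: 0% = DMSO only wells and 100% = 100 µM nifuroxazide control wells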
# STAT3 activator: IL-6 driven STAT3 reporter potentiators, primary screen, U3A cells, luciferase, luminescence, MLSCN library; IL-6 STAT3-luciferase reporter; 100% = signal with IL-6 EC80 alone; activation (% of control), % at 5.6 µM; 190,000 compounds, 0.91% hits;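 active = activation above the screen-wide mean of compound activation plus 3 SD, cut at about 130% in these data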;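 note: 0% = background luminescence of wells with medium and substrate only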
#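 Material: human U3A cells carrying STAT3-luciferase construct. Measured by: reporter luminescence signal. Timing: compound 1 h, then IL-6 6 h at 37 °C.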
# FLuc stim CS: FLuc activators, initial screening, artefact control for FLuc-dependent activation tests, biochemical, ATPlite luminescence | 200,000 tested, under 10 active | ATPlite luciferase biochemical, 10 min; 0 = ATP-free wells, 1 = DMSO control | activation factor at 10 µM | AID 1027, 2008;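 active = luciferase activation factor, scaled between plate controls, of at least 2 with compound at 10 µM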
#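 System: Luciferase/luciferin detection reagent, cell-free biochemical luciferase assay | Medium: PBS buffer for ATP | Dosing: Test compounds dosed from 2 mM stocks in 100% DMSO | Timing: 10 min at ambient temperature | Signal: Luminescence measurement of luciferase light output | Evaluation: Luciferase activation, seen as luminescence increase over controls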
# STAT1 activator: STAT1 signaling activators, primary screen, cell-based, HTS, luciferase reporter; AID 932, 2007; activation (% of control), % at 5.5 µM; 200,000 compounds, 2.6% hits; NIH 3T3 STAT1-luciferase reporter, IFN-gamma, luminescence; 100% = IFN-gamma alone, no compound;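 active = activation above the screen-wide mean activation plus 3 SD, cut at about 130% in these data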;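 note: raw ratio to IFN-gamma control signal so 100% means no change and 0% no light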
# STAT1 blocker: STAT1 signaling inhibitors, primary screen, cell-based, HTS, luciferase reporter; inhibition, % at 5.5 µM; NIH 3T3 STAT1-luciferase reporter, IFN-gamma, luminescence; 200,000 compounds, 0.35% hits;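 active = inhibition above a set limit, the mean inhibition across all tested compounds plus 3 SD, cut at about 34% in these data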;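 note: 0% = IFN-gamma with DMSO and 100% = IFN-gamma with 300 µM nifuroxazide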
# The depositor's hits bear a star.
SMILES,FLuc inh counter,STAT3 blocker,STAT3 activator,FLuc stim CS,STAT1 activator,STAT1 blocker
C/C(=N\Nc1ccc([N+](=O)[O-])cc1)c1ccc2c(c1)OCO2,-2,14,93,1,136*,-42
CC1CC(C)CN(C(=O)COC(=O)CCc2nc3ccccc3c(=O)[nH]2)C1 (stereo not drawn),1,0,102,1,111,-13
Cc1cc(OCC(=O)N2CCCCCC2)ccc1[N+](=O)[O-],-8,-14,112,1.1,138*,-42
O=C1C(=Cc2cccs2)C(=O)c2ccccc21,53*,-3,102,0.5,105,-5
Cc1ccc(-c2cc(C(=O)NC3=NCCS3)c3ccccc3n2)cc1C,65*,-6,105,0.3,118,-20
NNC(=O)c1cc(Cl)ccc1Cl,-4,-4,101,1,101,2
Cc1nc(NC(=O)CC(C)C)sc1-c1csc(Nc2ccc(Cl)cc2Cl)n1,-4,0,105,1,108,-9
CN(C)CC(C)(C)CNS(=O)(=O)c1cccc2nsnc12,-6,6,98,1.1,98,2
COc1cc(NC(=O)COC(=O)c2n[nH]c3ccccc23)c(C)cc1[N+](=O)[O-],-6,3,102,1.1,95,4
Clc1ccc(CNc2ccccn2)cc1,13,13,94,0.9,114,-18
CCSc1cc(N2CCOCC2)nc(-c2ccc(Cl)cc2)n1,-4,2,102,1,99,1
CCn1c2ccccc2c2cc(Nc3cc(C)nc4ncnn34)ccc21,-8,-43,136*,1.1,103,-2
Cc1cccc(/C=N/NC(=O)c2cc3c(s2)-c2ccccc2CC3)c1,3,-8,112,1,105,-6
COc1cc(/C=C(\NC(C)=O)C(=O)Nc2cccc(O)c2)ccc1OC(C)=O,-3,2,97,1,98,2
CCc1ccc(C2=NN(C(=O)OC)C(O)(C(F)(F)F)C2)cc1 (stereo not drawn),73*,69*,48,0.3,66,38*
O=C1CC(Nc2ccc(N3CCOCC3)cc2)C(=O)N1Cc1ccccc1 (stereo not drawn),0,6,97,1,89,12
CCOCCCNS(=O)(=O)c1ccc(NC(=O)C2CC(=O)N(c3ccc(C)cc3)C2)cc1 (stereo not drawn),-7,6,101,1.1,96,2
O=C(NC(=S)Nc1ccc(-c2ccc(CO)o2)cc1)c1cccs1,14,12,91,0.9,98,1
O=C(CN1CCOCC1)Nc1nc(-c2ccc3c(c2)CCN3S(=O)(=O)c2ccccc2)cs1,-6,30,80,1.1,95,5
Cc1ccc(C)c(Nc2nc(N)c3ccccc3n2)c1,66*,30,79,0.3,124,-30
CC(C)c1ccc(-n2c(-c3ccccc3)c[n+]3c2CCc2ccccc2-3)cc1,-4,80*,35,1,63,40*
CCn1c(C)nc2cc(C(=O)N/N=C/c3cccc(O)c3O)ccc21,66*,21,86,0.3,117,-21
CCOC(=O)c1c(C)c(-c2ccccc2)n(CC(=O)NCCCN(CC)CC)c1C,-4,3,102,1,101,1
Cc1ccsc1/C=N/NC(=O)c1ccc(-n2cccc2)cc1,1,13,92,1,129*,-33
CCC(=O)Nc1ccc(C(=O)OCc2ccccc2Cl)cc1,-5,-10,107,1,137*,-40
CS(=O)(=O)c1ccc(SCC(=O)NC2CCS(=O)(=O)C2)c([N+](=O)[O-])c1 (stereo not drawn),-3,5,99,1,96,3
c1ccc(-c2noc(-c3cccnc3)n2)nc1,31,20,85,0.7,129*,-30
COc1cccc(-c2noc(-c3ccc(Br)o3)n2)c1,46,9,94,0.5,136*,-42
CCN(CC)CCNC(=O)c1ccc(-n2c(C)cc3c2CCCC3=O)cc1,-7,-4,108,1.1,96,1
